Screens (PubChem BioAssay)
A selection: hits, their analogues and other compounds. The true share with any hit is near 3.3%.
SIAE primary: human SIAE inhibitors, primary screen, biochemical, fluorescence polarization, FP-Rh probe, 1536-well HTS. inhibition, % at 9.66 µM. 0.69% of 370,000 active. SIAE FP-Rh probe binding. Sialate O-acetylesterase (Homo sapiens), Q9HAT2;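 active means inhibition above a cutoff: mean of compounds within the control limits plus 3 SD of those, cut at about 17% in these data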
ABHD4 inh: ABHD4 inhibitors, primary screen, biochemical, fluorescence polarization, mouse; inhibition, % at 8.92 µM; AID 720543, 2013; purified mABHD4, FP-Rh probe fluorescence polarization; 0.54% of 370,000 active;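 active means inhibition exceeding the mean over every tested compound plus 3 SD, cut at about 30% in these data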
Target sequence (Q8VD66 whole entry, looked up): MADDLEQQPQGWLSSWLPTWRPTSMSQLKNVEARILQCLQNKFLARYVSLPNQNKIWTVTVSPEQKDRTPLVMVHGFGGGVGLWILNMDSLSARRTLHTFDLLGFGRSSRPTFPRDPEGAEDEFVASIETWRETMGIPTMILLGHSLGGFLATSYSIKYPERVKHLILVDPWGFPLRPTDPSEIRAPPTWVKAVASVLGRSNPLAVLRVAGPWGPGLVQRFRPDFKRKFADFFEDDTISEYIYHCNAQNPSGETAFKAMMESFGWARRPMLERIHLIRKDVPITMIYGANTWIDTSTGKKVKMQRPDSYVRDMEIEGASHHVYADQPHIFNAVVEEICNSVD
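Assay system: Wild-type mouse ABHD4 protein | Medium: HEPES pH 7.0 buffer, 150 mM NaCl, 0.01% Pluronic F-127 | Incubation: Enzyme–compound pre-incubation 45 min, then probe 60 min, both 25 °C | Technique: Fluorescence polarization with parallel and perpendicular emission, 525/598 nm | Evaluation: % inhibition of FP-Rh probe binding versus controls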
TCR-CD3 inh: inhibitors of human TCR-CD3 interaction, primary screen, biochemical, fluorescence, TAMRA-labeled TCR probe; T-cell receptor (TCR); inhibition, % at 9.4 µM; 0.37% of 360,000 active; in the data active means inhibition above about 19%;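 further: recombinant mutant TCR 2C K166C tagged with TAMRA read by polarization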
rCAG binder: binders of r(CAG) RNA repeats, primary screen, biochemical, fluorescence; AID 651821, 2012; r(CAG) RNA repeat, TO-PRO-1 dye displacement fluorescence; 1.3% of 370,000 active; inhibition, % at 3 µM;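 active means inhibition above the plate cutoff, the mean of all test compounds on that plate plus 3 SD, cut at about 35% in these data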;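 further: higher means more dye released from RNA so lower well fluorescence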
PRMT1 inh: PRMT1 methyltransferase inhibitors, primary screen, biochemical, fluorescence polarization. Protein arginine N-methyltransferase 1 (Homo sapiens), Q99873. recombinant PRMT1, activity-based probe fluorescence polarization. inhibition, % at 2.79 µM. 1.3% of 370,000 active;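 active means inhibition above about 21% made by adding two undisclosed values, limit read from the data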
Target sequence (Q99873 whole entry, looked up): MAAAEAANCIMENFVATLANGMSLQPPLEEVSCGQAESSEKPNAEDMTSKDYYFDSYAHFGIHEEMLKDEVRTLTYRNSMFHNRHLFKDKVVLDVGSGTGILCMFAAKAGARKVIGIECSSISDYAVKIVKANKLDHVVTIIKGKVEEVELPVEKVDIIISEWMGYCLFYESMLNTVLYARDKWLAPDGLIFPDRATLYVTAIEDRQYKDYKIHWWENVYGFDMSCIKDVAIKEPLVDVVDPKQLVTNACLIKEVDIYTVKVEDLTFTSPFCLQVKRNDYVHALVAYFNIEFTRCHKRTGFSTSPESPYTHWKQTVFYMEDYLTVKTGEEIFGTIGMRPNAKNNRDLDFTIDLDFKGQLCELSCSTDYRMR
mABHD4 conf: ABHD4 inhibitors, retest, confirmation, biochemical, fluorescence polarization, mouse; shares compounds with ABHD4 inh; purified mABHD4, FP-Rh probe fluorescence polarization; AID 720658, 2013; inhibition, % at 8.92 µM; 55% of 1,800 active;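 active means mean inhibition across replicates above the hit cutoff set in the primary screen, cut at about 30% in these data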
Numbers stand for hits.

Results for COC(=O)[C@@H](Cc1c[nH]c2ccccc12)NCc1ccc(B(O)O)cc1 ?
SIAE primary: inactive; ABHD4 inh: 72; TCR-CD3 inh: inactive; rCAG binder: inactive; PRMT1 inh: inactive; mABHD4 conf: 64

Results for Cc1nc(NC(=O)COc2ccccc2)sc1C(=O)Nc1ccccc1 ?
SIAE primary: inactive; ABHD4 inh: 49; TCR-CD3 inh: inactive; rCAG binder: inactive; PRMT1 inh: inactive; mABHD4 conf: 50

Results for CCCCOc1cc(NCc2ccccc2)c2ncn(C(C)C)c2c1 ?
SIAE primary: inactive; ABHD4 inh: 37; TCR-CD3 inh: inactive; rCAG binder: inactive; PRMT1 inh: inactive; mABHD4 conf: 91

How did CCc1ccccc1N=Nc1c(N)[nH]n(-c2ccccc2)c1=O do in these assays?
SIAE primary: inactive; ABHD4 inh: 34; rCAG binder: inactive; PRMT1 inh: inactive; mABHD4 conf: 45

Results for Cc1ccccc1NCc1ccccc1O ?
SIAE primary: inactive; ABHD4 inh: inactive; TCR-CD3 inh: inactive; rCAG binder: inactive; PRMT1 inh: inactive

What do the screens show for `CCCCCCCCN1CN2Cc3cc(F)ccc3C2CS1(=O)=O` (stereo unspecified)?
SIAE primary: inactive; ABHD4 inh: inactive; rCAG binder: inactive; PRMT1 inh: inactive

What do the screens show for `CCOC(=O)C1=CCN(S(=O)(=O)c2ccc(Cl)cc2)C1c1cccc(Cl)c1` (stereo unspecified)?
SIAE primary: inactive; ABHD4 inh: inactive; TCR-CD3 inh: inactive; rCAG binder: inactive; PRMT1 inh: inactive

What do the screens show for `COC(=O)[C@H]1C[C@@]2(c3ccccc3)c3ccccc3N(S(=O)(=O)c3ccccc3)[C@H]2N1`?
SIAE primary: inactive; ABHD4 inh: inactive; rCAG binder: inactive; PRMT1 inh: inactive

How did NC(=NCc1ccccc1)NC(=O)OCc1ccccc1 do in these assays?
SIAE primary: inactive; ABHD4 inh: inactive; rCAG binder: inactive; PRMT1 inh: inactive

Results for COc1ccc(N2CCN(C(=O)c3ccccc3F)CC2)c([N+](=O)[O-])c1 ?
SIAE primary: inactive; ABHD4 inh: inactive; TCR-CD3 inh: inactive; rCAG binder: inactive; PRMT1 inh: inactive

How did O=C1C2C(C(=O)N1/N=C/c1cc([N+](=O)[O-])c(O)cc1O)C1C=CC2C12CC2 (stereo unspecified) do in these assays?
SIAE primary: inactive; ABHD4 inh: 31; TCR-CD3 inh: inactive; rCAG binder: inactive; PRMT1 inh: inactive; mABHD4 conf: inactive

What do the screens show for `CC1(C)CC(=O)C=C(Nc2ccc(C(=O)O)c(O)c2)C1`?
SIAE primary: inactive; ABHD4 inh: 32; TCR-CD3 inh: inactive; rCAG binder: inactive; PRMT1 inh: inactive; mABHD4 conf: inactive

How did O=C(NNC(=O)c1nc2ccccc2[nH]1)OCc1ccccc1 do in these assays?
SIAE primary: inactive; ABHD4 inh: 36; TCR-CD3 inh: inactive; rCAG binder: inactive; PRMT1 inh: inactive; mABHD4 conf: inactive

What do the screens show for `COc1cc(Cl)ccc1OCc1cc(C(=O)N2C[C@]3(C)C[C@H]2CC(C)(C)C3)no1`?
SIAE primary: inactive; ABHD4 inh: 32; TCR-CD3 inh: inactive; rCAG binder: inactive; PRMT1 inh: inactive; mABHD4 conf: inactive

What do the screens show for `CCN=c1scc(C)n1/N=C/c1cc(Br)c(O)c(OC)c1`?
SIAE primary: inactive; ABHD4 inh: 30; TCR-CD3 inh: inactive; rCAG binder: inactive; PRMT1 inh: inactive; mABHD4 conf: 33

What do the screens show for `COc1ccc(CCC(=O)OCc2csc(CC(=O)Nc3ccccc3C)n2)cc1`?
SIAE primary: inactive; ABHD4 inh: 35.7; TCR-CD3 inh: inactive; rCAG binder: inactive; PRMT1 inh: inactive; mABHD4 conf: inactive

How did COc1ccc(NC(=S)NC(NC(=O)/C=C/c2ccccc2)C(Cl)(Cl)Cl)cc1 (stereo unspecified) do in these assays?
SIAE primary: inactive; ABHD4 inh: inactive; TCR-CD3 inh: inactive; rCAG binder: inactive; PRMT1 inh: inactive

Results for Nc1ccc2c(c1)-c1ccccc1S(=O)(=O)N2 ?
SIAE primary: inactive; ABHD4 inh: 50; TCR-CD3 inh: inactive; rCAG binder: inactive; PRMT1 inh: 22; mABHD4 conf: 31

How did CCCCCCSc1ccc(-c2nc3ccccn3c2NCCCC)cc1 do in these assays?
SIAE primary: inactive; ABHD4 inh: 44; TCR-CD3 inh: inactive; rCAG binder: inactive; PRMT1 inh: inactive; mABHD4 conf: 50

How did COC(=O)c1c(C)cc(O)cc1O do in these assays?
SIAE primary: inactive; ABHD4 inh: inactive; TCR-CD3 inh: inactive; rCAG binder: inactive; PRMT1 inh: inactive

What do the screens show for `CCN(CCNCC(O)COc1ccccc1C(C)C)c1cccc(C)c1` (stereo unspecified)?
SIAE primary: inactive; ABHD4 inh: 31.6; TCR-CD3 inh: inactive; rCAG binder: inactive; PRMT1 inh: inactive; mABHD4 conf: 40.8

How did CC(=O)Oc1ccc2c(=O)c(-c3ccccc3)coc2c1 do in these assays?
SIAE primary: inactive; ABHD4 inh: inactive; TCR-CD3 inh: inactive; rCAG binder: inactive; PRMT1 inh: inactive

Results for COc1cccc(CNS(=O)(=O)c2c(C)nc3sccn3c2=O)c1 ?
SIAE primary: inactive; ABHD4 inh: 65; TCR-CD3 inh: inactive; rCAG binder: inactive; PRMT1 inh: inactive; mABHD4 conf: inactive

How did COc1ccccc1NS(=O)(=O)c1ccc(N/N=C/C=C/c2ccccc2[N+](=O)[O-])c([N+](=O)[O-])c1 do in these assays?
SIAE primary: inactive; ABHD4 inh: inactive; TCR-CD3 inh: inactive; rCAG binder: inactive; PRMT1 inh: inactive

Results for CC(=O)C1CCC2C3CC=C4CC(SC(=N)N)CCC4(C)C3CCC12C (stereo unspecified) ?
SIAE primary: inactive; ABHD4 inh: 46; TCR-CD3 inh: inactive; rCAG binder: inactive; PRMT1 inh: inactive; mABHD4 conf: 38

Results for Cc1cc(C(=O)O)ccc1-c1ccc(/C=C2\NC(=O)N(Cc3ccc(F)cc3)C2=O)o1 ?
SIAE primary: inactive; ABHD4 inh: 29.9; TCR-CD3 inh: inactive; rCAG binder: inactive; PRMT1 inh: inactive; mABHD4 conf: 78.1

How did COc1ccc(-c2noc(-c3ccc4c(c3)OCO4)n2)cc1 do in these assays?
SIAE primary: inactive; ABHD4 inh: inactive; TCR-CD3 inh: inactive; rCAG binder: inactive; PRMT1 inh: inactive

How did CCN(CC)c1ccc(N=C2C(=O)Nc3ccccc32)cc1 do in these assays?
SIAE primary: inactive; ABHD4 inh: 46; TCR-CD3 inh: inactive; rCAG binder: inactive; PRMT1 inh: 30; mABHD4 conf: 51

Results for C#CCNC(=O)C[C@H]1C[C@@]2(C(=O)OC)C(=C[C@H](C3CCCC3)O[C@@H]2C)N(Cc2ccc(Cl)cc2Cl)C1=O ?
SIAE primary: inactive; ABHD4 inh: inactive; rCAG binder: inactive; PRMT1 inh: inactive

How did C=CCN1[C@H](CO)[C@H](c2ccc(Br)cc2)[C@@H]1C#N do in these assays?
SIAE primary: inactive; ABHD4 inh: inactive; rCAG binder: inactive; PRMT1 inh: inactive

Results for CC(C)C[C@@H]1CN=C(N)N1C[C@@H]1CCCN1C[C@@H](C(C)C)N1C[C@@H](Cc2ccccc2)N(CCc2ccc(Cl)c(Cl)c2)C1=N ?
SIAE primary: inactive; ABHD4 inh: 34; TCR-CD3 inh: inactive; rCAG binder: inactive; PRMT1 inh: inactive; mABHD4 conf: inactive
